How the values were obtained:
L6 = assay: Cytotoxicity against rat L6 cells after 72 hrs by Alamar blue assay; type: cell-based; settings: L6, 72 h
Method in brief: (§1)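 96-well plate growth-inhibition format. Targets were T. b. rhodesiense bloodstream trypomastigotes, T. cruzi Tulahuen C4 amastigotes inside L6 rat skeletal myoblasts, axenically cultured L. donovani MHOM-ET-67/L82 amastigotes, and L6 cells alone for cytotoxicity.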

Trypanosoma cruzi [1] = assay: Ratio of banznidazole IC50 to compound IC50 for Trypanosoma cruzi Tulahuen C4 amastigotes; type: functional
[2] = Selectivity index, ratio of IC50 for rat L6 cells to IC50 for Leishmania donovani MHOM-ET-67/L82 amastigotes; type: toxicity, cell-based; settings: read-out: Ratio IC50
Method in brief: (§2)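 SI is the L6 myoblast IC50 divided by the IC50 against the parasite named. IC50s come from 96-well dose-response curves, each the mean of two independent assays.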

Leishmania donovani = assay: Antimicrobial activity against Leishmania donovani MHOM-ET-67/L82 amastigotes after 72 hrs by Alamar blue assay; type: functional, organism-based; settings: MHOM-ET-67/L82, 72 h; method in brief: as §1
[3] = Selectivity index, ratio of IC50 for rat L6 cells to IC50 for Trypanosoma cruzi Tulahuen C4 amastigotes; type: toxicity, cell-based; settings: read-out: Ratio IC50; method in brief: as §2
Trypanosoma cruzi [4] = assay: Antimicrobial activity against Trypanosoma cruzi Tulahuen C4 amastigotes infected in rat L6 cells after 96 hrs by beta-galactosidase reporter gene assay; type: functional, organism-based; settings: Tulahuen C4, L6, 96 h; method in brief: as §1
[5] = Selectivity index, ratio of IC50 for rat L6 cells to IC50 for blood stream form of Trypanosoma brucei rhodesiense STIB 900; type: toxicity, cell-based; settings: read-out: Ratio IC50; method in brief: as §2
[6] = system: Trypanosoma brucei rhodesiense; assay: Antimicrobial activity against blood stream form of Trypanosoma brucei rhodesiense STIB 900 after 72 hrs by Alamar blue assay; type: functional, organism-based; settings: STIB 900, 72 h; method in brief: as §1
[7] = Prodrug conversion assessed as Trypanosoma brucei brucei recombinant his-tagged nitroreductase-mediated NADH oxidization by spectrophotometric analysis; type: ADME; settings: isolated protein

Row | SMILES | IC50 (Trypanosoma cruzi [4]) [nM] | IC50 [6] [µM] | Drug metabolism [7] [nmol/min/mg] | IC50 (L6) [µM] | Ratio IC50 (Trypanosoma cruzi [1]) | selectivity ratio [2] | IC50 (Leishmania donovani) [µM] | selectivity ratio [3] | selectivity ratio [5]
1 | O=[N+]([O-])c1ncn(CCCN2CCN(c3ccncc3)CC2)n1 | 8800 | 1.34 | – | 154 | 0.2 | < 1 | > 315 | 17.5 | 115
2 | Cl.O=C(C1CC1)N1CCN(CCCn2cnc([N+](=O)[O-])n2)CC1 | 4700 | 15.6 | – | 203 | 0.3 | < 1 | > 290 | 43.1 | 13
3 | O=[N+]([O-])c1nccn1CCCNc1nc2ccc(Cl)cc2s1 | 3230 | 7.61 | – | 49.5 | 0.6 | 11.6 | 4.27 | 15.3 | 6.5
4 | O=[N+]([O-])c1nccn1CCCNc1nc2ccccc2s1 | 4880 | 52.5 | – | 176 | 0.4 | 15.4 | 11.4 | 36.1 | 3.4
5 | O=[N+]([O-])c1nccn1CCCCNc1nc2ccc(Cl)cc2s1 | 1750 | 3.87 | – | 43 | 1.2 | 5.5 | 7.3 | 24.6 | 11.1
6 | Cl.Cl.O=[N+]([O-])c1ncn(CCCN2CCN(Cc3ccc(C(F)(F)F)cc3)CC2)n1 | – | – | 420 | – | 4.6 | – | – | – | –
7 | Cl.Cl.O=[N+]([O-])c1ncn(CCCCN2CCN(Cc3ccc(C(F)(F)F)cc3)CC2)n1 | – | – | 364 | – | 3.8 | – | – | – | –
8 | Cl.Cl.O=[N+]([O-])c1ncn(CCCN2CCN(c3ccc(C(F)(F)F)cc3)CC2)n1 | – | – | 788 | – | 39.2 | – | – | – | –
9 | COc1ccc(N2CCN(CCCn3ccnc3[N+](=O)[O-])CC2)cc1.Cl.Cl | 34400 | 62.4 | – | 137 | 0.1 | < 1 | 186 | 4 | 2.2
10 | Cl.Cl.Cl.Cl.O=[N+]([O-])c1nccn1CCCN1CCN(Cc2ccc(Cl)c(Cl)c2)CC1 | 9400 | 10.7 | – | 79.2 | 0.2 | < 1 | 150 | 8.4 | 7.4
11 | Cl.Cl.O=[N+]([O-])c1ncn(CCCN2CCN(c3ncccn3)CC2)n1 | 1680 | 49.6 | – | > 100 | 0.9 | 1 | > 100 | 152 | 5.2
12 | O=C(Cn1ccnc1[N+](=O)[O-])NCc1ccccc1 [BENZNIDAZOLE] | – | – | 218 | – | – | – | – | – | –
13 | CC1CS(=O)(=O)CCN1/N=C/c1ccc([N+](=O)[O-])o1 (centres undefined) [NIFURTIMOX] | – | – | 74 | – | – | – | – | – | –

Further lines, with some results ahead:

Row | IC50 (Trypanosoma cruzi [4]) [nM] | IC50 [6] [µM] | Drug metabolism [7] [nmol/min/mg] | SMILES | IC50 (L6) [µM] | Ratio IC50 (Trypanosoma cruzi [1]) | selectivity ratio [2] | IC50 (Leishmania donovani) [µM] | selectivity ratio [3] | selectivity ratio [5]
14 | 59 | 0.204 | – | O=[N+]([O-])c1ncn(CCCNc2nc3ccc(Cl)cc3s2)n1 | 102 | 26.6 | 22.7 | 4.49 | 1720 | 500
15 | 566 | 0.954 | – | O=[N+]([O-])c1ncn(CCCNc2nc3ccccc3s2)n1 | 162 | 3.6 | 8.1 | 20 | 287 | 170
16 | 142 | 0.355 | – | O=[N+]([O-])c1ncn(CCCCNc2nc3ccc(Cl)cc3s2)n1 | 44.5 | 14.4 | 10.9 | 4.1 | 314 | 126
17 | 286 | 0.78 | – | Cl.Cl.Cl.Cl.O=[N+]([O-])c1ncn(CCCN2CCN(Cc3ccc(Cl)c(Cl)c3)CC2)n1 | 33.5 | 7.1 | 1.4 | 23.9 | 117 | 42.9
18 | 419 | 23.9 | – | Cc1ccc(N2CCN(CCCn3cnc([N+](=O)[O-])n3)CC2)cc1.Cl.Cl | 121 | 3.7 | < 1 | 173 | 289 | 5.1
19 | 828 | 10.5 | – | Cl.Cl.N#Cc1ccccc1N1CCN(CCCn2cnc([N+](=O)[O-])n2)CC1 | 113 | 2.5 | < 1 | 180 | 137 | 10.8
20 | 556 | 35.6 | – | COc1ccc(N2CCN(CCCn3cnc([N+](=O)[O-])n3)CC2)cc1.Cl.Cl | 125 | 2.8 | < 1 | > 239 | 224 | 3.5
21 | 848 | 35.6 | – | Cl.Cl.O=[N+]([O-])c1ncn(CCCN2CCN(c3ccccn3)CC2)n1 | 153 | 1.9 | < 1 | > 315 | 180 | 4.3
22 | 48 | 0.231 | – | Cl.Cl.Cl.Cl.O=[N+]([O-])c1ncn(CCCN2CCN(c3ccc(Cl)c(Cl)c3)CC2)n1 | 41.7 | 32.7 | 3.7 | 11.3 | 868 | 180

— ChEMBL document CHEMBL2440067, “Novel 3-nitro-1H-1,2,4-triazole-based piperazines and 2-amino-1,3-benzothiazoles as antichagasic agents” (Bioorg Med Chem, 2013)
